Assay results: ChEMBL document CHEMBL1127304, “The discovery of novel, structurally diverse protein kinase C agonists through computer 3D-database pharmacophore search. Molecular modeling studies” (J Med Chem, 1994)

target: T1, Protein kinase C alpha type (Homo sapiens, UniProt P17252); test: (§1) Binding affinity with protein kinase C (PK-C) alpha bound to labeled [20-3H]-PDBU at a conc of 30 ug/mL
In short: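 Competitive displacement of [20-³H]phorbol 12,13-dibutyrate bound to PK-C α, with each ligand at a single concentration of 30 μg/mL in media. The read-out is percent inhibition of bound [³H]PDBU.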

Q: Which inhibition does the source give for `CC(=O)C(C(=O)CCSCCO)C(SCCO)c1ccc(Cl)c(Cl)c1` (stereo unspecified) here?
A: 30%

Q: `O=C1c2cccc(O)c2C(=O)c2c(OCCN(CCO)Cc3ccccc3)cccc21` was tested. Which inhibition did it give?
A: 25%

Q: For `O=C1c2c(NCCCNCCO)cccc2C(=O)c2c(NCCCNCCO)ccc(O)c21`, which inhibition is on record?
A: 30%

Q: How did the inhibition turn out when `COc1cccc2c1C(=O)c1c(O)c3c(c(O)c1C2=O)C[C@@](O)(/C(CO)=N/NC(=O)c1ccc(Cl)c(Cl)c1)C[C@@H]3OC1CC(N)C(O)C(C)O1` (stereo partly specified) was run?
A: 30%

Q: `O=C1c2cccc(O)c2C(=O)c2c(OCCN(CCO)Cc3ccccc3)ccc(O)c21` was tested. Which inhibition did it give?
A: 34%

Q: Which inhibition does the source give for `CC(=O)O[C@@H]1CC2C(C)(C)C(=O)C=CC2(C)C2CCC3(C)C(=CCC3C(CO)CCC(O)C(=O)C(C)(C)O)C21` (stereo partly specified) here?
A: 27%

target: T1, Protein kinase C alpha type; test: as §1

Q: Which Ki does the source give for `O=C1c2ccccc2C(=O)c2c(Nc3cccc(S(=O)(=O)N(CCO)CCO)c3)ccc(O)c21` here?
A: 26.6 µM

Q: `C[C@]12C/C(=C/N(CCO)CCO)C(=O)C[C@@H]1CC[C@@H]1[C@@H]2CC[C@]2(C)[C@@H](O)CC[C@@H]12` was tested. Which Ki did it give?
A: 16.1 µM

Q: With `O=C(OCC(O)C(OC(=O)c1ccccc1)C(CO)OC(=O)c1ccccc1)c1ccccc1` (stereo unspecified) as the compound, how does the Ki read?
A: 12.9 µM

Q: Which Ki does the source give for `CC(=O)OC[C@@]1(C)C(OC(C)=O)CC[C@]2(C)[C@H](CC(OC(C)=O)C3=CCOC3=O)[C@](C)(CO)CC[C@H]21` (stereo partly specified) here?
A: 37.7 µM

Q: With `O=C1c2ccccc2C(=O)c2c(Nc3ccc(S(=O)(=O)N(CCO)CCO)cc3)ccc(O)c21` as the compound, how does the Ki read?
A: 7.8 µM
